# Laboratory results as given in article PMC3257516 (Bioorganic & medicinal chemistry, 2011).
# Several values for one entry are separate records, joined by “and”; a condition that tells them apart may be missing. Equal entries are not always repeated. Entries after “also recorded” stand apart in the source; their conditions may differ.
# Experiments:
# HPPK [1] = details: cited from earlier work
# HPPK [2] = biological target: HPPK (Escherichia coli, UniProt P26281); assay: Fluorometric titration of HPPK with inhibitor; type: binding, E. coli; details: ratio of Kd values, 19 versus 17
# HPPK (Escherichia coli, UniProt P26281), sequence (P26281 whole entry): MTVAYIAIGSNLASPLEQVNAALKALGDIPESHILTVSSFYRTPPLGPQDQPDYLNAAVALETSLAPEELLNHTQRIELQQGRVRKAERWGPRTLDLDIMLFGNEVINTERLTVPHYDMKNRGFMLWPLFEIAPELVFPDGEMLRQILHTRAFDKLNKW
# In short: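 Fluorescence titration of HPPK (initial 10 μM) with inhibitor dissolved in DMSO, added as aliquots from a 500 μM stock. Excitation/emission 420/450 nm or 450/480 nm depending on compound; slits 1 and 4 nm. Kd from nonlinear least-squares fit of fluorescence change to a quadratic single-site binding equation using total enzyme and total inhibitor concentrations.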
# E. coli HPPK = E. coli HPPK (Escherichia coli, UniProt P26281); assay: HPPK enzyme inhibition assay with [α-32P]-ATP; type: biochemical; details: ratio of IC50 values, 19 versus 17
# E. coli HPPK, sequence (P26281 whole entry): as above
# [3] = Chemical stability of the inhibitors; type: physicochemical; details: compound not in complex with HPPK
structure (smiles),measurement,setting,value
"Nc1nc2c(c(=O)[nH]1)N=C(CO)CN2 [HP, 6-hydroxymethyl-7,8-dihydropterin]",Kd for the binding of HP to ligand-free HPPK,HPPK [1],mM range
same,Kd for the binding of HP to the HPPK MgATP complex,HPPK [1],sub-μM range
"CC1(C)Nc2nc(N)[nH]c(=O)c2N=C1C(=O)NCCN1CCC(SC[C@H]2O[C@@H](n3cnc4c(N)ncnc43)[C@H](O)[C@@H]2O)CC1 [Compound 19, 2-amino-7,7-dimethyl-4-oxo-3,4,7,8-tetrahydro-pteridine-6-carboxylic acid (2-{4-[5-(6-amino-purin-9-yl)-3,4-dihydroxy-tetrahydro-furan-2-ylmethylsulfanyl]-piperidin-1-yl}-ethyl)-amide]",increased binding affinity over 17,HPPK [2],60 fold and ~ 60 fold
same,increased inhibition ability over 17,E. coli HPPK,30 fold
same,chemical stability,[3],stable
"CC1(C)Nc2nc(N)[nH]c(=O)c2N=C1CNCCN1CCC(SCC2OC(n3cnc4c(N)ncnc43)C(O)C2O)CC1 (centres unmarked) [Compound 18, 2-amino-6-[(2-{4-[5-(6-amino-purin-9-yl)-3,4-dihydroxy-tetrahydro-furan-2-ylmethylsulfanyl]-piperidin-1-yl}-ethylamino)-methyl]-7,7-dimethyl-7,8-dihydro-3H pteridin-4-one]",chemical stability,[3],not stable; also recorded: tends to degrade
"Nc1nc2ncc(CNCCN3CCC(SC[C@H]4O[C@@H](n5cnc6c(N)ncnc65)[C@H](O)[C@@H]4O)CC3)nc2c(=O)[nH]1 [Compound 17, 2-amino-6-[(2-{4-[5-(6-amino-purin-9-yl)-3,4-dihydroxy-tetrahydro-furan-2-ylmethylsulfanyl]-piperidin-1-yl}-ethylamino)-methyl]-3H-pteridin-4-one]",chemical stability,[3],stable
Nc1ncnc2c1ncn2[C@@H]1O[C@H](COP(=O)(O)OP(=O)(O)OP(=O)(O)O)[C@@H](O)[C@H]1O [MgATP],Kd,HPPK [1]; read-out: Kd for the binding of MgATP to HPPK,2.6 to 4.5 µM
